The source made the active and inactive calls. The calls are words filed in the database; no cut-off is given here.
What was measured:
[1] = molecular target: T1, Tubulin (Sus scrofa) (UniProt P02554+P02550); test: Inhibition of porcine brain tubulin polymerization at 3 uM measured for 1 hr by spectrofluorometer analysis
Procedure, shortened: (§1)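 This was an in vitro tubulin polymerization assay monitored kinetically for 1 h against a DMSO vehicle control. Polymerization was read fluorometrically from incorporation of a fluorescent reporter, in relative fluorescence units. Data are mean of duplicates ± SEM of three independent trials, compared with control.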

[2] = molecular target: T1, Tubulin (Sus scrofa); test: Inhibition of porcine brain tubulin polymerization at 10 uM measured for 1 hr by spectrofluorometer analysis; procedure, shortened: as §1
[3] = system: U2OS; test: Anticancer activity against human U2OS cells assessed as reduction in cell proliferation at 2.5 to 5 uM after 48 hrs by WST-1 assay; type: functional; set-up: scale not given: the % may be the effect or the level left
Procedure, shortened: (§2)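 Cells were exposed to compound for 48 h and proliferation was measured from dose-response curves. NCM460 was tested at doses up to 20 µM. U-2 OS was also read in the 2.5-5.0 µM range. IC50 was calculated from the curves. Data are mean of quadruplicates ± SD from three independent trials.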

[4] = system: U2OS; test: Anticancer activity against human U2OS cells assessed as reduction in cell proliferation after 48 hrs by WST-1 assay; type: functional, cell-based; procedure, shortened: as §2
[5] = system: MV4-11; test: Anticancer activity against human MV4-11 cells assessed as reduction in cell proliferation after 48 hrs by WST-1 assay; type: functional, cell-based; settings: MV4-11, 48 h; procedure, shortened: as §2
[6] = system: SAOS-2; test: Induction of apoptosis in human Saos2 cells assessed as phosphatidylserine externalization at 0.01 and 5 uM after 48 hrs by AnnexinV/propidium iodide staining based Tali-image based cytometry; type: functional, cell-based
Procedure, shortened: (§3)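 After 48 h treatment, phosphatidylserine externalization was detected with Annexin V–Alexa Fluor 488, and membrane-permeabilized (necrotic) cells were detected by propidium iodide uptake. Green and/or red populations were quantified by image-based cytometry. Signal above the control baseline was scored as apoptotic, necrotic, or both. Data are mean ± SD of three independent trials.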

[7] = system: U2OS; test: Anticancer activity against human U2OS cells assessed as reduction in cell proliferation at 10 uM after 48 hrs by WST-1 assay; type: functional, cell-based
Procedure, shortened: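 This was a blind single-concentration screen of a 600-compound library against U-2 OS osteosarcoma cells. Each compound was tested at 10 µM for 48 h, and reduced proliferation was flagged for follow-up.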

[8] = Induction of apoptosis in human NCM460 cells assessed as phosphatidylserine externalization 0.1 and 20 uM after 48 hrs by AnnexinV/propidium iodide staining based Tali-image based cytometry; type: cell-based; settings: ncm460, 48 h; procedure, shortened: as §3
[9] = system: Jurkat E6.1; test: Anticancer activity against human Jurkat E6-1 cells assessed as reduction in cell proliferation after 48 hrs by WST-1 assay; type: functional, cell-based; settings: Jurkat E6.1, 48 h; procedure, shortened: as §2
[10] = Cytotoxicity against human NCM460 cells assessed as reduction in cell proliferation after 48 hrs by WST-1 assay; type: cell-based; settings: NCM460, 48 h; procedure, shortened: as §2
[11] = system: MV4-11; test: Induction of apoptosis in human MV4-11 cells assessed as phosphatidylserine externalization at 0.0075 and 5 uM after 48 hrs by AnnexinV/propidium iodide staining based Tali-image based cytometry; type: functional, cell-based; procedure, shortened: as §3
[12] = Anticancer activity against human Saos2 cells assessed as reduction in cell proliferation after 48 hrs by WST-1 assay; type: functional, cell-based; settings: SAOS-2, 48 h; procedure, shortened: as §2

T1 sequence (P02550 whole entry, looked up): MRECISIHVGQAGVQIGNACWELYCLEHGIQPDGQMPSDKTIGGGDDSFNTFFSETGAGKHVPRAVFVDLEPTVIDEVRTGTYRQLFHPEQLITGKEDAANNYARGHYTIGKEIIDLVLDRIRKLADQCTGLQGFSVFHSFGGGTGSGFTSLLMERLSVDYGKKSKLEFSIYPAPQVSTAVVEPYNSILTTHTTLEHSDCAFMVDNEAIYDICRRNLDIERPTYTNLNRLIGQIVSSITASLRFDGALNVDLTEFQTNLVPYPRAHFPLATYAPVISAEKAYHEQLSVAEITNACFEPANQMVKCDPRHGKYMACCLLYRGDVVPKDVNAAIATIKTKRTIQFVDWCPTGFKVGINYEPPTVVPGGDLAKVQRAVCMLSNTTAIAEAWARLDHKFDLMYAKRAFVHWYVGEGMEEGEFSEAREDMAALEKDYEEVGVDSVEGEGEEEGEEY
T1 sequence (P02554 whole entry, looked up): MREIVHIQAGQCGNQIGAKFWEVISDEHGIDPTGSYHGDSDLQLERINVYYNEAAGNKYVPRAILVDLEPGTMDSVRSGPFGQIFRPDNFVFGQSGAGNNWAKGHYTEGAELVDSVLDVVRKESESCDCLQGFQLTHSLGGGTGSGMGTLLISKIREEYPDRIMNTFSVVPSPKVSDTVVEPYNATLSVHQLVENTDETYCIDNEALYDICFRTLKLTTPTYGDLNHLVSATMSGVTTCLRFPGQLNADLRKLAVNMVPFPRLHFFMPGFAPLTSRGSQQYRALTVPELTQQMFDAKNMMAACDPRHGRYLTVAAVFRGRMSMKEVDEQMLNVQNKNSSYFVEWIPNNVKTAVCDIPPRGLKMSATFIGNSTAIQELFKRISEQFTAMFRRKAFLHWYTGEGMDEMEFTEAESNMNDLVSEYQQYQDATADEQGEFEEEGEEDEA

inhibition [1] | inhibition [2] | IC50 [4] [nM] | IC50 [5] [nM] | IC50 [9] [nM] | SMILES | Activity [3] [%] | Activity [6] | inhibition [7] | Activity [8] | IC50 [10] [nM] | Activity [11] | IC50 [12] [nM]
Active | Active | > 20000 | 1250 | 486 | COc1cc(-c2ccc(OC)c(OC)c2OC)ccc1O | 60 | Active | Active | Non-toxic | > 20000 | Active | 1770
inactive | Active | > 20000 | 2760 | 965 | COc1ccc(-c2ccc(OC)c(OC)c2OC)cc1O | 60 | Active | Active | Non-toxic | > 20000 | Active | 5430

SMILES | inhibition [1] | inhibition [2] | IC50 [4] [nM] | IC50 [5] [nM] | IC50 [9] [nM] | Activity [3] [%] | Activity [6] | inhibition [7] | Activity [8] | IC50 [10] [nM] | Activity [11] | IC50 [12] [nM]
COc1ccc(/C=C\c2cc(OC)c(OC)c(OC)c2)cc1O [COMBRETASTATIN A4] | Active |  | 14.1 | 6.27 | 6.08 | 30 | Active |  | Non-toxic | > 20000 | Active | 11.4

Reference: ChEMBL document CHEMBL3585301 (Bioorg Med Chem Lett, 2014)
